Legend:
Hepatitis C virus [1] = assay: Antiviral activity against HCV genotype 1 infected in human assessed as reduction in viral titer after 48 hrs; format: functional, Hepacivirus hominis
Hepatitis C virus [2] = assay: Antiviral activity against HCV 1a containing chimeric genotype 1a-H77/1b-con1 subgenom in human Huh7 cells assessed as reduction in viral RNA after 4 days by RT-PCR; settings: subtype 1a, Huh-7, 96 h
Hepatitis C virus [3] = assay: Antiviral activity against HCV isolate Con1 in human Huh7 cells assessed as reduction in viral RNA after 4 days by RT-PCR; settings: isolate Con1, Huh-7, 96 h
[4] = Volume of distribution at steady state in rat at 5 mg/kg, iv; format: ADME, organism-based; parameters: dose 5 mg/kg, route intravenous; settings: in vivo, read-out: Vdss
Method in brief: (§1)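 Single intravenous dose. Heparinized plasma sampled at 0.1, 0.25, 0.5, 1, 2, 4, 6, 9, 12 and 24 h, plus 3 and 15 h in dog. Drug was isolated by acetonitrile protein precipitation and quantified by LC-MS in negative-ion MRM mode (m/z 516.2→437.0) against an internal standard. Concentrations came from unweighted linear regression of spiked standards.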

[5] = AUC in dog at 2.5 mg/kg, iv; format: ADME, organism-based, Canis lupus familiaris; parameters: dose 2.5 mg/kg, route intravenous; settings: plasma
Method in brief: (§2)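 Vehicle DMSO:PEG400 (10:90, v/v). Dosing at 5 mg/kg in rat and monkey; dog 5 mg/kg or 2.5 mg/kg. Protein precipitation with acetonitrile, then LC-MS/MS in negative-ion MRM (m/z 516.2→437.0) against spiked standards with internal standard.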

[6] = Inhibition of HCV isolate BK NS5B polymerase after 3 hrs by scintillation counting
[7] = Plasma clearance in dog at 2.5 mg/kg, iv; format: ADME, organism-based, Canis lupus familiaris; parameters: dose 2.5 mg/kg, route intravenous; method in brief: as §2
[8] = Elimination half life in rat at 5 mg/kg, iv; format: ADME, organism-based; parameters: dose 5 mg/kg, route intravenous; settings: in vivo, read-out: beta t1/2 (converted); method in brief: as §2
[9] = Solubility in polyethylene glycol 400 at 25 deg C; format: physicochemical
Method in brief: (§3)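 Equilibrium solubility in PEG 400, in 50 mM citrate buffer pH 4 or in 50 mM phosphate buffer pH 7.4. Buffers brought to ionic strength 0.155 M with NaCl. Vials rotated at 25 °C for 4 days, final pH measured, then supernatant assayed by reverse-phase HPLC at 262 nm against a linear standard curve.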

[10] = n-Octanol-phosphate buffer distribution coefficient, log D at pH 7.4; format: physicochemical
Method in brief: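 Compound was dissolved in n-octanol and mixed with 50 mM phosphate buffer, isotonic with NaCl, pH 7.4. The mixture was tumbled at 25 °C, 25 rpm, for 2-3 days, then centrifuged to split the phases. Each phase was assayed by reverse-phase HPLC (UV 262 nm) against a linear standard curve. D is the octanol/buffer concentration ratio.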

[11] = Elimination half life in monkey at 5 mg/kg, iv; format: ADME, organism-based, Macaca mulatta; parameters: dose 5 mg/kg, route intravenous; settings: rhesus monkey, in vivo, read-out: beta t1/2 (converted); method in brief: as §2
[12] = Drug level in rat liver at 5 mg/kg, po after 6 hrs; format: ADME, organism-based; parameters: dose 5 mg/kg, route oral; settings: read-out: Drug uptake
Method in brief: (§4)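 Rats dosed orally at 5 mg/kg, four groups, sacrificed at 6 and 12 h. Plasma and liver homogenate extracted by acetonitrile protein precipitation with internal standard and quantified by LC-MS (negative-ion MRM). Liver/plasma ratio taken from the two concentrations.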

[13] = Metabolic stability in monkey liver microsomes assessed as intrinsic clearance; format: ADME, Macaca mulatta, Microsome; settings: rhesus monkey
Hepatitis C virus [14] = assay: Ratio of EC50 for HCV isolate Con1 in presence of 40% human serum to EC50 for HCV isolate Con1; format: functional, Hepacivirus hominis
Method in brief: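 Genotype 1b-con1 subgenomic replicon in Huh-7 cells. Four-day incubation with inhibitor in medium with 5% FBS, with or without 40% human serum. EC50 from the fall in HCV RNA copy number by real-time PCR. Ratio is EC50 with serum over EC50 without.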

[15] = Metabolic stability in dog hepatocytes assessed as intrinsic clearance; format: ADME, cell-based, Canis lupus familiaris, Liver, Hepatocyte
[16] = Elimination half life in dog at 2.5 mg/kg, po; format: ADME, organism-based, Canis lupus familiaris; parameters: dose 2.5 mg/kg, route oral; settings: in vivo, read-out: beta t1/2 (converted); method in brief: as §2
[17] = Metabolic stability in human liver microsomes assessed as intrinsic clearance; format: ADME, Microsome
[18] = Tmax in dog at 2.5 mg/kg, po; format: ADME, organism-based, Canis lupus familiaris; parameters: dose 2.5 mg/kg, route oral; settings: in vivo
Method in brief: (§5)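 Single oral gavage-type dose in DMSO:PEG400 (10:90, v/v). Heparinized plasma collected at 0.25, 0.5, 1, 2, 4, 6, 9, 12 and 24 h, with extra 3 and 15 h points in dog. Acetonitrile protein precipitation was followed by LC-MS in negative-ion MRM mode with an internal standard. Tmax was read from the plasma profile.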

[19] = Oral bioavailability in dog at 2.5 mg/kg; format: ADME, organism-based, Canis lupus familiaris; settings: in vivo; method in brief: as §2
[20] = Oral bioavailability in monkey at 5 mg/kg; format: ADME, organism-based, Macaca mulatta; settings: rhesus monkey, in vivo; method in brief: as §2
[21] = Drug level in rat liver at 5 mg/kg, po after 12 hrs; format: ADME, organism-based; parameters: dose 5 mg/kg, route oral; settings: read-out: Drug uptake; method in brief: as §4
Hepatitis C virus [22] = assay: Antiviral activity against HCV isolate Con1 assessed as reduction in viral RNA after 4 days by RT-PCR in presence of 40% human serum; settings: isolate Con1, 96 h
[23] = Aqueous solubility in 50 mM phosphate buffer at pH 7.4; format: physicochemical; method in brief: as §3
[24] = Terminal phase volume of distribution in monkey at 5 mg/kg, iv; format: ADME, organism-based, Macaca mulatta; parameters: dose 5 mg/kg, route intravenous; settings: rhesus monkey, in vivo, read-out: Vbeta; method in brief: as §1
[25] = Terminal phase volume of distribution in dog at 2.5 mg/kg, iv; format: ADME, organism-based, Canis lupus familiaris; parameters: dose 2.5 mg/kg, route intravenous; settings: in vivo, read-out: Vbeta; method in brief: as §2
[26] = AUC in rat at 5 mg/kg, po; format: ADME, organism-based; parameters: dose 5 mg/kg, route oral; settings: plasma; method in brief: as §2
[27] = Terminal phase volume of distribution in rat at 5 mg/kg, iv; format: ADME, organism-based; parameters: dose 5 mg/kg, route intravenous; settings: in vivo, read-out: Vbeta; method in brief: as §1
[28] = Elimination half life in monkey at 5 mg/kg, po; format: ADME, organism-based, Macaca mulatta; parameters: dose 5 mg/kg, route oral; settings: rhesus monkey, in vivo, read-out: beta t1/2 (converted); method in brief: as §2
[29] = Volume of distribution at steady state in monkey at 5 mg/kg, iv; format: ADME, organism-based, Macaca mulatta; parameters: dose 5 mg/kg, route intravenous; settings: rhesus monkey, in vivo, read-out: Vdss; method in brief: as §1
[30] = Metabolic stability in monkey hepatocytes assessed as intrinsic clearance; format: ADME, cell-based, Macaca mulatta, Liver, Hepatocyte; settings: rhesus monkey
[31] = Metabolic stability in rat liver microsomes assessed as intrinsic clearance; format: ADME, Microsome
[32] = Cmax in monkey at 5 mg/kg, po; format: ADME, organism-based, Macaca mulatta; parameters: dose 5 mg/kg, route oral; settings: rhesus monkey, in vivo; method in brief: as §2
[33] = AUC in rat at 5 mg/kg, iv; format: ADME, organism-based; parameters: dose 5 mg/kg, route intravenous; settings: plasma; method in brief: as §2
[34] = Volume of distribution at steady state in dog at 2.5 mg/kg, iv; format: ADME, organism-based, Canis lupus familiaris; parameters: dose 2.5 mg/kg, route intravenous; settings: in vivo, read-out: Vdss; method in brief: as §1
[35] = Oral bioavailability in rat at 5 mg/kg; format: ADME, organism-based; settings: in vivo; method in brief: as §2
Hepatocyte [36] = assay: Metabolic stability in rat hepatocytes assessed as intrinsic clearance; format: ADME, cell-based, Liver
[37] = Plasma clearance in monkey at 5 mg/kg, iv; format: ADME, organism-based, Macaca mulatta; parameters: dose 5 mg/kg, route intravenous; settings: rhesus monkey; method in brief: as §2
[38] = Cmax in rat at 5 mg/kg, po; format: ADME, organism-based; parameters: dose 5 mg/kg, route oral; settings: in vivo; method in brief: as §2
[39] = Aqueous solubility in 50 mM citrate buffer at pH 4; format: physicochemical; method in brief: as §3
[40] = Cytotoxicity against human HuH7 cells by MTT assay; format: cell-based, Huh-7; settings: read-out: TD50 (the source's name)
Method in brief: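 Cytotoxicity in Huh-7 replicon cultures measured by MTT colorimetric assay after the four-day incubation.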

[41] = AUC in monkey at 5 mg/kg, iv; format: ADME, organism-based, Macaca mulatta; parameters: dose 5 mg/kg, route intravenous; settings: rhesus monkey, plasma; method in brief: as §2
[42] = AUC in monkey at 5 mg/kg, po; format: ADME, organism-based, Macaca mulatta; parameters: dose 5 mg/kg, route oral; settings: rhesus monkey, plasma; method in brief: as §2
Hepatocyte [43] = assay: Metabolic stability in human hepatocytes assessed as intrinsic clearance; format: ADME, cell-based, Liver
[44] = Tmax in rat at 5 mg/kg, po; format: ADME, organism-based; parameters: dose 5 mg/kg, route oral; settings: in vivo; method in brief: as §5
[45] = Plasma clearance in rat at 5 mg/kg, iv; format: ADME, organism-based; parameters: dose 5 mg/kg, route intravenous; method in brief: as §2
[46] = Cmax in dog at 2.5 mg/kg, po; format: ADME, organism-based, Canis lupus familiaris; parameters: dose 2.5 mg/kg, route oral; settings: in vivo; method in brief: as §2
[47] = Inhibition of HCV isolate H77 NS5B polymerase after 3 hrs by scintillation counting
[48] = Tmax in monkey at 5 mg/kg, po; format: ADME, organism-based, Macaca mulatta; parameters: dose 5 mg/kg, route oral; settings: rhesus monkey, in vivo; method in brief: as §5
[49] = Elimination half life in dog at 2.5 mg/kg, iv; format: ADME, organism-based, Canis lupus familiaris; parameters: dose 2.5 mg/kg, route intravenous; settings: in vivo, read-out: beta t1/2 (converted); method in brief: as §2
[50] = AUC in dog at 2.5 mg/kg, po; format: ADME, organism-based, Canis lupus familiaris; parameters: dose 2.5 mg/kg, route oral; settings: plasma; method in brief: as §2
[51] = Metabolic stability in dog liver microsomes assessed as intrinsic clearance; format: ADME, Canis lupus familiaris, Microsome

COc1ccc2c(O[C@@H]3C[C@H]4C(=O)N[C@]5(C(=O)O)C[C@H]5/C=C\CCCCC[C@H](NC(=O)OC5CCCC5)C(=O)N4C3)cc(-c3csc(NC(C)C)n3)nc2c1
Activity (Hepatitis C virus [1]): 2 | EC50 (Hepatitis C virus [2]): 3 nM | EC50 (Hepatitis C virus [3]): 3 nM

CC(C)(C)CC[C@@]1(C)C(=O)C(C2=NS(=O)(=O)c3cc(NS(C)(=O)=O)ccc3N2)=C([O-])c2ccccc21.[Na+]
Vd [4]: 2.22 L/kg | AUC [5]: 116000 ng·h/mL | IC50 [6]: 0.6 nM | clearance [7]: 0.333 mL/min/kg | half-life [8]: 4.5 h | solubility [9]: 150000 µg/mL | logD [10]: 2.26 | half-life [11]: 2.1 h | concentration at 6 h [12]: 21800 ng/g | microsomal CLint [13]: 14.4 µL/min/mg | Ratio EC50 (Hepatitis C virus [14]): 17 | CL [15]: 0.5 µL/min/mg | half-life [16]: 14.8 h | microsomal CLint [17]: 23.6 µL/min/mg | Tmax [18]: 2.2 h | bioavailability [19]: 100% | bioavailability [20]: 19% | concentration at 12 h [21]: 4190 ng/g | EC50 (Hepatitis C virus [22]): 28 nM | solubility [23]: 110 µg/mL | Vd [24]: 1.77 L/kg | Vd [25]: 0.46 L/kg | AUC [26]: 11500 ng·h/mL | Vd [27]: 2.39 L/kg | half-life [28]: 2 h | Vd [29]: 0.77 L/kg | CL [30]: 3.5 µL/min/mg | microsomal CLint [31]: 8.7 µL/min/mg | EC50 (Hepatitis C virus [2]): 4 nM | Cmax [32]: 480 ng/mL | AUC [33]: 14900 ng·h/mL | Vd [34]: 0.38 L/kg | bioavailability [35]: 77.3% | CL (Hepatocyte [36]): 1.6 µL/min/mg | clearance [37]: 9.33 mL/min/kg | Cmax [38]: 890 ng/mL | solubility [39]: < 0.2 µg/mL | CC50 [40]: 21700 nM | AUC [41]: 10200 ng·h/mL | AUC [42]: 1900 ng·h/mL | CL (Hepatocyte [43]): 2.7 µL/min/mg | EC50 (Hepatitis C virus [3]): 2 nM | Tmax [44]: 9 h | clearance [45]: 5.67 mL/min/kg | Cmax [46]: 5700 ng/mL | IC50 [47]: 0.7 nM | Tmax [48]: 2.7 h | half-life [49]: 12.3 h | AUC [50]: 121000 ng·h/mL | microsomal CLint [51]: 2.4 µL/min/mg
